Measurements: ChEMBL document CHEMBL4130635, “2,4-Diaminoquinazolines as Dual Toll-like Receptor (TLR) 7/8 Modulators for the Treatment of Hepatitis B Virus” (J Med Chem, 2018)
The source made the active and inactive calls. No cut-off for these calls is given here.

Legend:
[1] = Stability in cynomolgus monkey hepatocytes assessed compound turnover at 1 uM after 60 mins; format: ADME, cell-based, Macaca fascicularis, Hepatocyte; conditions: read-out: Drug metabolism
Liver [2] = assay: Proinflammatory activity in C57BL/6J mouse liver assessed as IL-6 levels at 10 mg/kg, po by multiplex assay (reference value: 10 pg/g); format: functional
Cynomolgus monkey [3] = assay: Activation of monocytes in cynomolgus monkey plasma assessed as upregulation of IL1Ra levels at 30 mg/kg, po after 24 hrs by Luminex assay (reference value: 320 pg/ml); format: functional, Macaca fascicularis
Plasma [4] = assay: Induction of IFNalpha levels in C57BL/6J mouse plasma at 1 mg/kg, po by ELISA; format: functional
Liver [5] = assay: Effect on cytokine profile in C57BL/6J mouse liver assessed as IFNgamma levels at 3 mg/kg, po by multiplex assay; format: functional
In short: (§1)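 Single oral gavage in 20% HP-β-CD to healthy C57BL/6 mice, groups of 15 at 0.3, 1, 3, 10 or 30 mg/kg. Three mice per group sacrificed at 0.5, 1, 2, 4 or 7 h. Plasma and liver cytokines by multiplex, maximum level reported, rounded to nearest multiple of 5.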

Cynomolgus monkey [6] = assay: Effect on cytokine profile in cynomolgus monkey plasma assessed as IL-15 levels at 9 mg/kg, po after 24 hrs by Luminex assay (reference value: 20 pg/ml); format: functional, Macaca fascicularis
In short: (§2)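 Healthy cynomolgus monkeys given single oral doses of 1, 3, 9 and 30 mg/kg, with a 2-week wash-out planned between doses. Systemic cytokine levels in plasma were sampled at 0.5, 1, 2, 4, 9 and 24 h postdose.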

Cynomolgus monkey [7] = assay: Activation of monocytes in cynomolgus monkey plasma assessed as upregulation of MIP1 levels at 1 mg/kg, po after 24 hrs by Luminex assay (reference value: 37 pg/ml); format: functional, Macaca fascicularis
Cynomolgus monkey [8] = assay: Plasma concentration in cynomolgus monkey at 30 mg/kg, po by LC-MS analysis; format: ADME, organism-based, Macaca fascicularis; conditions: in vivo
[9] = Stability in dog hepatocytes assessed compound turnover at 1 uM after 60 mins; format: ADME, cell-based, Canis lupus familiaris, Hepatocyte; conditions: read-out: Drug metabolism
[10] = target: T1, TLR7 and TLR8 (Homo sapiens) (UniProt Q9NYK1+Q9NR97); assay: Agonist activity at TLR7/8 in human PBMCs co-cultured with primary human hepatocytes infected with HBV genotype C for 12 days assessed as increase in MIP-1alpha levels up to 5 uM measured after 42 days
Liver [11] = assay: Anti-inflammatory activity in C57BL/6J mouse liver assessed as IL-10 levels at 30 mg/kg, po by multiplex assay (reference value: 2 pg/g); format: functional; in short: as §1
Plasma [12] = assay: Proinflammatory activity in C57BL/6J mouse plasma assessed as CXCL-1 levels at 1 mg/kg, po by multiplex assay (reference value: 230 pg/ml); format: functional
Cynomolgus monkey [13] = assay: Effect on cytokine profile in cynomolgus monkey plasma assessed as IP10 levels at 9 mg/kg, po after 24 hrs by Luminex assay (reference value: 18.5 pg/ml); format: functional, Macaca fascicularis; in short: as §2
Liver [14] = assay: Anti-inflammatory activity in C57BL/6J mouse liver assessed as IL-10 levels at 10 mg/kg, po by multiplex assay (reference value: 2 pg/g); format: functional; in short: as §1
[15] = Protein binding in dog plasma fraction at 5 uM after 4.5 hrs LC-MS/MS-based rapid equilibrium dialysis method; format: ADME, cell-free, Canis lupus familiaris; conditions: read-out: PPB (converted)
Liver [16] = assay: Effect on cytokine profile in C57BL/6J mouse liver assessed as IFNgamma levels at 10 mg/kg, po by multiplex assay; format: functional; in short: as §1
Mus musculus = assay: Toxicity in C57BL/6J mouse assessed as change in body temperature at 1 to 30 mg/kg, po; format: organism-based; conditions: in vivo
Cynomolgus monkey [17] = assay: Anti-inflammatory activity in cynomolgus monkey plasma assessed as IL-10 levels at 9 mg/kg, po after 24 hrs by Luminex assay (reference value: 195 pg/ml); format: functional, Macaca fascicularis
Plasma [18] = assay: Proinflammatory activity in C57BL/6J mouse plasma assessed as IL-6 levels at 30 mg/kg, po by multiplex assay (reference value: 505 pg/ml); format: functional
Cynomolgus monkey [19] = assay: Induction of G-CSF in cynomolgus monkey plasma at 3 mg/kg, po after 24 hrs by Luminex assay (reference value: 85 pg/ml); format: functional, organism-based; conditions: Macaca fascicularis; in short: as §2
[20] = target: T1, TLR7 and TLR8 (Homo sapiens); assay: Agonist activity at TLR7/8 in human PBMCs co-cultured with primary human hepatocytes infected with HBV genotype C for 12 days assessed as increase in IL-6 levels up to 5 uM measured after 42 days
Cynomolgus monkey [21] = assay: Activation of monocytes in cynomolgus monkey plasma assessed as upregulation of IL1Ra levels at 9 mg/kg, po after 24 hrs by Luminex assay (reference value: 320 pg/ml); format: functional, Macaca fascicularis
Liver [22] = assay: Proinflammatory activity in C57BL/6J mouse liver assessed as IL-1beta levels at 10 mg/kg, po by multiplex assay; format: functional
Liver [23] = assay: Induction of IFNalpha levels in C57BL/6J mouse liver at 1 mg/kg, po by ELISA (reference value: 30 pg/g); format: functional
[24] = Intrinsic clearance in dog liver microsomes assessed per mg protein at 1 uM up to 60 mins; format: ADME, Canis lupus familiaris, microsome; conditions: read-out: CLH
Plasma [25] = assay: Proinflammatory activity in C57BL/6J mouse plasma assessed as CXCL-1 levels at 0.3 mg/kg, po by multiplex assay (reference value: 230 pg/ml); format: functional
[26] = target: T1, TLR7 and TLR8 (Homo sapiens); assay: Agonist activity at TLR7/8 in human PBMCs co-cultured with primary human hepatocytes infected with HBV genotype C for 12 days assessed as increase in TNFalpha levels up to 5 uM measured after 42 days
Plasma [27] = assay: Upregulation of IP-10 mRNA expression levels in C57BL/6J mouse plasma at 1 mg/kg, po by RT-qPCR analysis (reference value: 1); format: functional
[28] = Intrinsic clearance in rat liver microsomes assessed per mg protein at 1 uM up to 60 mins; format: ADME, microsome; conditions: read-out: CLH
[29] = Cmax in Sprague-Dawley rat liver at 10 mg/kg, po; format: ADME, organism-based; set-up: dose 10 mg/kg, route oral
In short: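 Male Sprague-Dawley rats given 10 mg/kg po as a solution. Compound measured in portal vein, systemic plasma and liver. Cmax taken from concentration–time profiles.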

Liver [30] = assay: Upregulation of IP-10 mRNA expression levels in C57BL/6J mouse liver at 30 mg/kg, po by RT-qPCR analysis (reference value: 1); format: functional
[31] = Permeability of the compound in porcine LLC-PK1 cells expressing MDR1 at 1 uM by LC-MS/MS analysis; format: ADME, cell-based, Sus scrofa; conditions: pig, llc-pk1, 1 µM
Liver [32] = assay: Anti-inflammatory activity in C57BL/6J mouse liver assessed as IL-10 levels at 0.3 mg/kg, po by multiplex assay (reference value: 2 pg/g); format: functional
In short: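 Mice (C57BL/6) got a single oral dose of 0.3–30 mg/kg in 20% HP-β-CD, in groups of 15. Three per group were sacrificed at 0.5, 1, 2, 4 or 7 h, and liver cytokines were measured by multiplex. Values were rounded to the nearest multiple of 5.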

T1 sequence (Q9NR97 whole entry, looked up): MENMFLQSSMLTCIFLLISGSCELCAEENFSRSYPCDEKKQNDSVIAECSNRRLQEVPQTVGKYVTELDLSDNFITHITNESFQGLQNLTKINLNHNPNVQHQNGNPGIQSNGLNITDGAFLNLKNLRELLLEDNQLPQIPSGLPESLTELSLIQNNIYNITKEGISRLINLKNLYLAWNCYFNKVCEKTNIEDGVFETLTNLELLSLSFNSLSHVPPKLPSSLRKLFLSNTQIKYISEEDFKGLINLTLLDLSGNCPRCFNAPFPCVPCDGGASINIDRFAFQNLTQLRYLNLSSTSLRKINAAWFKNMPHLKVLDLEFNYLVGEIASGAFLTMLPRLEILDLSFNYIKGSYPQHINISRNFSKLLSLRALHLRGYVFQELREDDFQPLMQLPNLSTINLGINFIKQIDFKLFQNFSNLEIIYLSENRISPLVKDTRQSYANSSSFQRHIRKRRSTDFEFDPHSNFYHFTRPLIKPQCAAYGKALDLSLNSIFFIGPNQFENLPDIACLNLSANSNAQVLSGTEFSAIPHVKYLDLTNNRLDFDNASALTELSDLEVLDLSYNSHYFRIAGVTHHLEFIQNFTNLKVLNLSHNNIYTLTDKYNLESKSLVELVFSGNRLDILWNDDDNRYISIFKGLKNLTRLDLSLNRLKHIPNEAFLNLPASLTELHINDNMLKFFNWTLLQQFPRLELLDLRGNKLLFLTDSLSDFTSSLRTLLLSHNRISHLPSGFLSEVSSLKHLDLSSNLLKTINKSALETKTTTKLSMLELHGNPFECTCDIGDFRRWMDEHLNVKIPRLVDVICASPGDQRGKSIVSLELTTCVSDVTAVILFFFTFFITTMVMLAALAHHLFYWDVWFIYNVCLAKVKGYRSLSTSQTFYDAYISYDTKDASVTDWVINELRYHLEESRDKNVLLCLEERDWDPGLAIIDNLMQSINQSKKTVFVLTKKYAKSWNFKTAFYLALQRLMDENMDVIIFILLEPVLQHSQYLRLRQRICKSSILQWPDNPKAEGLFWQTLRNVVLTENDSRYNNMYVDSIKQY
T1 sequence (Q9NYK1 whole entry, looked up): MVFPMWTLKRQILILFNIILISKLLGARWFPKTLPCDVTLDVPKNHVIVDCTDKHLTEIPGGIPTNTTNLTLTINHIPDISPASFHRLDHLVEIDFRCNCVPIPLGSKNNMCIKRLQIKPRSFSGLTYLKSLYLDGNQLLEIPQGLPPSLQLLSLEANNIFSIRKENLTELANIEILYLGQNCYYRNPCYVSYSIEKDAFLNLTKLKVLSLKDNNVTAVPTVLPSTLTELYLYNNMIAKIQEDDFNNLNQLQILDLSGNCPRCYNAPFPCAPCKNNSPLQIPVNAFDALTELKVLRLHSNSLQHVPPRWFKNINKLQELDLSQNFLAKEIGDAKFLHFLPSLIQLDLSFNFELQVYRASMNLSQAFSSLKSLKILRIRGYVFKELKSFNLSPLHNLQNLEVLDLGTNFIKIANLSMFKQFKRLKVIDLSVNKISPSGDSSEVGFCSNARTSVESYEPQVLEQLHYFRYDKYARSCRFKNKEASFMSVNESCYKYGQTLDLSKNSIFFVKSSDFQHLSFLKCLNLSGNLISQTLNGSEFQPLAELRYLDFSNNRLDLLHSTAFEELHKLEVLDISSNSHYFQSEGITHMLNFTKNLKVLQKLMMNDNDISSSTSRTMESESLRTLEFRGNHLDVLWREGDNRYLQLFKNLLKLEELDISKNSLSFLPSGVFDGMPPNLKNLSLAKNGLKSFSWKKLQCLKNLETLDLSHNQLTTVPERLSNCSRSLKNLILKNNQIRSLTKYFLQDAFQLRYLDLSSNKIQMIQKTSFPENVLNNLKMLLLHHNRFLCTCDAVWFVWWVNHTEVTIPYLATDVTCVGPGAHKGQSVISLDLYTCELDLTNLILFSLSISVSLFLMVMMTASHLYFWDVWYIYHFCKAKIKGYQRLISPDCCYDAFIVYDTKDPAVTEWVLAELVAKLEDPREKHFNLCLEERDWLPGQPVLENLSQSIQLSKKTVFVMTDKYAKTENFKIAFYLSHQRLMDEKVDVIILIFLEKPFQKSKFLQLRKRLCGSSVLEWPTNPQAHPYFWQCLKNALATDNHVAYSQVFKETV

**Q.** Which results are given for `CCC[C@@H](CCO)Nc1nc(N)nc2c(F)cccc12`?
**A.** metabolised at 1 h, 1 µM [1]: 98%; Activity (Liver [2]): 3450 pg/g; Activity (Cynomolgus monkey [3]): 2970 pg/mL; Activity (Plasma [4]): 180 pg/mL; Activity (Liver [5]): 150 pg/g; Activity (Cynomolgus monkey [6]): 75 pg/mL; Activity (Cynomolgus monkey [7]): 44 pg/mL; Cp (Cynomolgus monkey [8]): 160 ng/mL; metabolised at 1 h, 1 µM [9]: 77%; Activity [10]: Active; Activity (Liver [11]): 5185 pg/g; Activity (Plasma [12]): 2155 pg/mL; Activity (Cynomolgus monkey [13]): 2400 pg/mL; Activity (Liver [14]): 2265 pg/g; fraction unbound at 4.5 h, 5 µM [15]: 0.59; Activity (Liver [16]): 430 pg/g; Activity (Mus musculus): Non-Toxic; Activity (Cynomolgus monkey [17]): 3785 pg/mL; Activity (Plasma [18]): >10000 pg/mL; Activity (Cynomolgus monkey [19]): Below limit of detection; Activity [20]: Active; Activity (Cynomolgus monkey [21]): 2455 pg/mL; Activity (Liver [22]): 29525 pg/g; Activity (Liver [23]): 215 pg/g; microsomal CLint at 1 µM [24]: 21 µL/min/mg; Activity (Plasma [25]): 2180 pg/mL; Activity [26]: Active; fold change (FC) (Plasma [27]): 845; microsomal CLint at 1 µM [28]: 24 µL/min/mg; Cmax [29]: 285 ng/g; fold change (FC) (Liver [30]): 1180; permeability [31]: Permeable; Activity (Liver [32]): 730 pg/g
